The test system of data set [1] is Huh-7. As to the kind of experiment: Cytotoxicity against human HuH7 cells infected with Hepatitis B virus subtype adw2 assessed as reduction in cell viability at >80 ug/ml after 3 days by MTS assay. Type of data set: cell-based. Particulars: huh-7, 72 h. In a few lines:
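HBV-expressing Huh7 cells were plated for 24 h, then exposed to serial dilutions (2.5–160 μg/mL) for 3 days. Viability was measured by MTS assay. Mean ± SD, n = 4, compared with untreated cells.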

In data set [2] the test system is Hepatitis B virus subtype adw2. As to the kind of experiment: Antiviral activity against Hepatitis B virus subtype adw2 infected in human HuH7 cells assessed as inhibition of HBsAg secretion after 3 days by EIA. Type of data set: functional, cell-based. A digest of the protocol: (§1)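 HBV-expressing Huh7 cells were given 2.5, 5 or 10 μg/mL for 3 days. HBsAg and HBeAg in the conditioned medium were measured by enzyme immunoassay. Mean ± SD, n = 3, compared with untreated cells.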

Data set [3] concerns Hepatitis B virus subtype adw2. Briefly: Antiviral activity against Hepatitis B virus subtype adw2 infected in human HuH7 cells assessed as inhibition of HBeAg secretion after 3 days by EIA. Format: functional, cell-based. A digest of the protocol: as §1
The subject of data set [4] is Hepatitis B virus subtype adw2. As to the kind of experiment: Antiviral activity against Hepatitis B virus subtype adw2 infected in human HuH7 cells assessed as reduction in major S/preS RNA level at 2.5 to 10 ug/ml after 2 days by northern blot method. Type of data set: functional, cell-based. In a few lines:
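After pHBV1.2 transfection of Huh7 cells for 2 days, cells were treated at 2.5, 5 or 10 μg/mL for 2 more days. Total RNA was Northern-blotted with an HBV whole-genome DNA probe. GAPDH served as loading control and β-gal marked transfection efficiency. Bands from three experiments were quantified by densitometry and normalized to GAPDH.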

Data set [5] deals with Hepatitis B virus subtype adw2. As to the kind of experiment: Antiviral activity against Hepatitis B virus subtype adw2 infected in human HuH7 cells assessed as reduction in SHBs level at 2.5 to 10 ug/ml after 2 days by immunoblot method. Type of data set: functional, cell-based. In a few lines:
(§2)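 Huh7 cells were transfected with pHBV1.2 (1.2-fold HBV adw2 genome) for 2 days, then exposed to 2.5, 5 or 10 μg/mL for another 2 days. Whole-cell protein was extracted with protease inhibitors. SHBs, HBcAg and HBx were detected by immunoblot, with α-tubulin for comparison.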
In general terms: A western blot detects proteins with antibodies after separation by electrophoresis.

Data set [6] can be described thus: Antiviral activity against Hepatitis B virus subtype adw2 infected in human HuH7 cells assessed as reduction in HBcAg level at 2.5 ug/ml after 2 days by immunoblot method relative to control. Format: functional. In a few lines: as §2
The nature of data set [7]: Antiviral activity against Hepatitis B virus subtype adw2 infected in human HuH7 cells assessed as reduction in HBcAg level at 5 ug/ml after 2 days by immunoblot method relative to control. Format: functional. A digest of the protocol:
as §2

Data set [8] is described as follows: Antiviral activity against Hepatitis B virus subtype adw2 infected in human HuH7 cells assessed as reduction in HBcAg level at 10 ug/ml after 2 days by immunoblot method relative to control. Type of data set: functional. In a few lines: as §2
Data set [9] deals with Hepatitis B virus. As to the kind of experiment: Decrease in HBV core promoter activity infected in human HuH7 cells cotransfected with pHBV1.2 at 10 ug/ml after 24 hrs by luciferase reporter gene assay. Format: cell-based. In a few lines: (§3)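 Huh7 cells were seeded for 24 h, then cotransfected with pHBV1.2, pRLSV40 and a pGL4.17-based Core (nt 1636-1851), S (nt 3114-220), PreS (nt 2438-2855) or X (nt 1071-1357) promoter-luciferase construct for 24 h. Cells were then treated at 10 μg/mL for 24 h and lysates were assayed for luciferase. Mean ± SD, n = 3.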
On the technique in general: Reporter assays use an easily measured gene product as a stand-in for the process of interest.

For data set [10], the system named is Hepatitis B virus. Briefly: Decrease in HBV S promoter activity infected in human HuH7 cells cotransfected with pHBV1.2 at 10 ug/ml after 24 hrs by luciferase reporter gene assay. Format: cell-based. A digest of the protocol: as §3
In data set [11] the test system is Hepatitis B virus. Briefly: Decrease in HBV preS promoter activity infected in human HuH7 cells cotransfected with pHBV1.2 at 10 ug/ml after 24 hrs by luciferase reporter gene assay. Type of data set: cell-based. In a few lines: as §3
The test system of data set [12] is Huh-7. Briefly: Decrease in NF-kB p65 protein expression in human HuH7 cells transfected with pHBV1.2 at 2.5 ug/ml after 2 days by immunoblot method relative to control. Format: functional. A digest of the protocol:
(§4)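 Huh7 cells were transfected with pHBV1.2 for 2 days, then treated at 2.5, 5 or 10 μg/mL for another 2 days. Whole-cell protein was extracted with protease inhibitors. NF-κB p65/p50, phospho-p65, IKKα/β and IκBα/phospho-IκBα were detected by immunoblot. Blots are representative of three experiments.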

Data set [13] has as its system Huh-7. Briefly: Decrease in NF-kB p65 protein expression in human HuH7 cells transfected with pHBV1.2 at 5 ug/ml after 2 days by immunoblot method relative to control. Type of data set: functional. In a few lines:
as §4

Data set [14] relates to Huh-7. As to the kind of experiment: Decrease in NF-kB p65 protein expression in human HuH7 cells transfected with pHBV1.2 at 10 ug/ml after 2 days by immunoblot method relative to control. Format: functional. A digest of the protocol:
as §4

Data set [15] deals with Huh-7. Briefly: Decrease in NF-kB p50 protein expression in human HuH7 cells transfected with pHBV1.2 at 10 ug/ml after 2 days by immunoblot method relative to control. Type of data set: functional. A digest of the protocol:
as §4

Data set [16] has as its system Huh-7. As to the kind of experiment: Effect on IKKalpha protein expression in human HuH7 cells transfected with pHBV1.2 at 2.5 ug/ml after 2 days by immunoblot method relative to control. Type of data set: functional. A digest of the protocol: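 HBV adw2 genome plasmid pHBV1.2 transfected into Huh7 for 2 days, then 2.5, 5 or 10 μg/mL for another 2 days. Whole-cell protein extracted with protease inhibitors, then SDS-PAGE immunoblot for NF-κB and MAPK pathway proteins. Blots are representative of three sets of experiments.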

The test system of data set [17] is Huh-7. As to the kind of experiment: Decrease in IKKbeta protein expression in human HuH7 cells transfected with pHBV1.2 at 2.5 ug/ml after 2 days by immunoblot method relative to control. Format: functional. A digest of the protocol: as §4
The target of data set [18] is Transcription factor p65 (Homo sapiens) (UniProt Q04206). As to the kind of experiment: Decrease in NF-kB p65 phosphorylation in human HuH7 cells transfected with pHBV1.2 at 10 ug/ml after 2 days by immunoblot method relative to control. Type of data set: cell-based. A digest of the protocol: as §4
The subject of data set [19] is Hepatitis B virus subtype adw2. As to the kind of experiment: Antiviral activity against Hepatitis B virus subtype adw2 infected in human HuH7 cells assessed as inhibition of viral DNA replication at 10 ug/ml cotreated with MAPK activator anisomycin after 2 days by RT-PCR method. Format: functional, cell-based. In a few lines:
(§5)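 Huh7 cells were cotransfected with pHBV1.2 and, where stated, 0.5 or 2.5 μg pCMV-p65 (or empty vector) for 2 days, then treated at 10 μg/mL for 2 days. In separate wells, HBV-expressing cells received 10 μg/mL with or without anisomycin (10 μM) for 2 days. Secreted viral particles were kit-isolated and HBV DNA was measured by real-time PCR, n = 3.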

A short description of data set [20]: Antiviral activity against Hepatitis B virus subtype adw2 infected in human HuH7 cells assessed as inhibition of viral DNA replication at 10 ug/ml after 2 days by RT-PCR method relative to control. Format: functional. The conditions noted are these: Huh-7, 48 h. In a few lines:
as §5

The nature of data set [21]: Antiviral activity against Hepatitis B virus in human HepG2.2.15 cells assessed as inhibition of HBsAg secretion by EIA.
For data set [22], the system named is Huh-7. As to the kind of experiment: Decrease in ERK1/2 protein expression in human HuH7 cells transfected with pHBV1.2 at 2.5 to 10 ug/ml after 2 days by immunoblot method.

Structures are written as SMILES. pIC50: −log10 of the molar value. The source made the active and inactive calls. The rule behind the calls is not given here.

Broadly, the inhibition is how much of the control response was suppressed. One may read the pIC50 as the negative decadic logarithm of the IC50, by convention in mol/L.

Chain of Transcription factor p65 (Homo sapiens) (Q04206 whole entry): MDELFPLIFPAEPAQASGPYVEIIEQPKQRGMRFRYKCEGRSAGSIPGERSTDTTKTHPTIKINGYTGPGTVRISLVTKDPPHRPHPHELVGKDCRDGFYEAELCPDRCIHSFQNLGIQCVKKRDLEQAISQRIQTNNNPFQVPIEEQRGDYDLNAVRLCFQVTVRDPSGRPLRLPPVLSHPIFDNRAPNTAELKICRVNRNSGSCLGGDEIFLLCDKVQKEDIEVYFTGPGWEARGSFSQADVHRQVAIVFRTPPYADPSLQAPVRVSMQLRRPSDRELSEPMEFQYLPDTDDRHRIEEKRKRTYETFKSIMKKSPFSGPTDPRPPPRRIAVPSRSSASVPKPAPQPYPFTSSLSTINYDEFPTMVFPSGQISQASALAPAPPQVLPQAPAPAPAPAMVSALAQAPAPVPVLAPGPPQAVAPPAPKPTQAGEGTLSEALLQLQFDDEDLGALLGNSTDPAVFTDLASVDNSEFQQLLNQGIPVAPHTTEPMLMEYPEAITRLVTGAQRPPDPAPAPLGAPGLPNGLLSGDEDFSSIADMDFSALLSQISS

Turning to `C=C1C[C@@]23CC[C@H]4[C@@](C)(CCC[C@@]4(C)NC(=O)NCCCC)[C@@H]2CC[C@]1(O)C3`, the Activity result in data set [1] was “Toxic”. In addition, the inhibition result in [2] and in data set [3] was “Dose-dependent effect” in each case. Further, the result in data set [4], in data set [5], in data set [9], in data set [10], in data set [11] and in data set [22] was Active. Moreover, the “fold change (FC)” value in [6] was found to be 0.78; in data set [7], 0.81; in data set [8], 0.11; in data set [12] it was 0.89; in [13] it was 0.88; in data set [14] it was 0.33. The “fold change (FC)” value in data set [15] is 0.26; in data set [16] it was 1.1; in data set [17] it was 0.99; in data set [18], 0.23. Besides, the inhibition result in data set [19] was “inactive”. The inhibition at 10 µg/mL in data set [20] was 38%. Besides, the negative-log IC50 (pIC50) in data set [21] is 4.63.
